# According to ChEMBL document CHEMBL4411279, “Synthesis of new chalcone-based homoserine lactones and their antiproliferative activity evaluation” (Eur J Med Chem, 2019):
# Active and inactive are the calls of the source. The rule behind the calls is not given here.
# Experiments:
# [1] = system: DU-145; experiment: Growth inhibition of human DU145 cells at 5 uM by MTT assay; format: functional, cell-based; conditions: TDE = time-dependent effect
# Method in brief: (§1)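 DU145 growth inhibition measured by MTT; time course at 24, 48 and 72 h; combination arm used recombinant TRAIL at 100 ng/mL together with compound (2.5 or 5.0 µM); mean ± SD, experiment repeated three times, Student's t test.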
# [2] = system: DU-145; experiment: Induction of apoptosis in human DU145 cells assessed as necrotic cells at 10 uM after 24 hrs by Annexin V-FITC/propidium iodide staining-based high content screening assay (reference value: 1.6%); format: functional
# Method in brief: (§2)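 DU145 seeded 3×10^5/well, grown 24 h, treated 24 h with compound alone or plus TRAIL; harvested, stained with Annexin V-FITC/PI per kit protocol, quantified by high content screening; mean ± SD of three experiments.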
# [3] = system: MCF7; experiment: Antiproliferative activity against human MCF7 cells after 72 hrs by MTT assay; format: functional, cell-based; conditions: MCF7, 72 h
# Method in brief: (§3)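 Cells seeded 3,000/well, after 24 h medium replaced with compound at 64, 32, 16, 8, 4, 2, 1, 0.5 µM; 72 h exposure, MTT read-out at 570 nm; IC50 given as mean ± SD.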
# [4] = system: DU-145; experiment: Induction of apoptosis in human DU145 cells assessed as formation of apoptotic bodies at 10 uM after 24 hrs by Hoechst 33258 staining-based fluorescence microscopic analysis; format: functional, cell-based
# Method in brief: (§4)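 DU145 seeded 1×10^5/well, adhered overnight, treated 24 h with compound alone or combined with TRAIL; stained with Hoechst 33258 for 30 min in the dark; nuclear morphology examined by fluorescence microscopy.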
# [5] = system: DU-145; experiment: Induction of apoptosis in human DU145 cells assessed as chromatin shrinkage at 10 uM after 24 hrs by Hoechst 33258 staining-based fluorescence microscopic analysis; format: functional, cell-based; method in brief: as §4
# [6] = system: DU-145; experiment: Induction of apoptosis in human DU145 cells assessed as viable cells at 10 uM after 24 hrs in presence of TRAIL by Annexin V-FITC/propidium iodide staining-based high content screening assay (reference value: 97.9%); format: functional; conditions: DU-145, 24 h, read-out: Activity; method in brief: as §2
# [7] = system: DU-145; experiment: Induction of apoptosis in human DU145 cells assessed as chromatin shrinkage at 10 uM after 24 hrs in presence of TRAIL by Hoechst 33258 staining-based fluorescence microscopic analysis; format: functional, cell-based; method in brief: as §4
# [8] = system: DU-145; experiment: Induction of apoptosis in human DU145 cells assessed as viable cells at 10 uM after 24 hrs by Annexin V-FITC/propidium iodide staining-based high content screening assay (reference value: 97.9%); format: functional; conditions: DU-145, 24 h, read-out: Activity; method in brief: as §2
# [9] = system: DU-145; experiment: Induction of apoptosis in human DU145 cells assessed as late apoptotic cells at 10 uM after 24 hrs in presence of TRAIL by Annexin V-FITC/propidium iodide staining-based high content screening assay (reference value: 0.2%); format: functional; method in brief: as §2
# [10] = system: DU-145; experiment: Induction of apoptosis in human DU145 cells assessed as early apoptotic cells at 10 uM after 24 hrs by Annexin V-FITC/propidium iodide staining-based high content screening assay (reference value: 0.3%); format: functional; method in brief: as §2
# [11] = system: DU-145; experiment: Induction of apoptosis in human DU145 cells assessed as necrotic cells at 10 uM after 24 hrs in presence of TRAIL by Annexin V-FITC/propidium iodide staining-based high content screening assay (reference value: 1.6%); format: functional; method in brief: as §2
# [12] = system: DU-145; experiment: Induction of apoptosis in human DU145 cells assessed as increase in caspase-3/7 activity at 10 to 50 uM after 24 hrs by Caspase-Glo 3/7 assay; format: functional, cell-based
# Method in brief: (§5)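 DU145 treated 24 h with compound alone or with TRAIL (100 ng/mL); caspase-3/7 activity measured by Caspase-Glo 3/7 luminescent protocol relative to untreated control; three independent experiments, mean ± SD, Student's t test.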
# [13] = system: PC-3; experiment: Antiproliferative activity against human PC3 cells after 72 hrs by MTT assay; format: functional, cell-based; conditions: PC-3, 72 h; method in brief: as §3
# [14] = system: DU-145; experiment: Growth inhibition of human DU145 cells at 5 uM after 24 to 48 hrs by MTT assay; format: functional, cell-based; method in brief: as §1
# [15] = system: DU-145; experiment: Induction of apoptosis in human DU145 cells assessed as increase in caspase-3/7 activity at 10 uM after 24 hrs in presence of TRAIL by Caspase-Glo 3/7 assay relative to control; format: functional; method in brief: as §5
# [16] = system: DU-145; experiment: Inhibition of colony formation in human DU145 cells after 21 days by crystal violet staining-based assay; format: functional, cell-based
# Method in brief: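 DU145 seeded 4000/well, grown 4 days, then medium with compound at various concentrations for 21 days; PBS washed, fixed in 4% paraformaldehyde, stained with 0.1% crystal violet; colonies (>10 cells) counted; inhibition = (1 − treated/control colonies) × 100%.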
# [17] = system: DU-145; experiment: Induction of apoptosis in human DU145 cells assessed as cell rounding at 10 uM after 24 hrs by Hoechst 33258 staining-based fluorescence microscopic analysis; format: functional; method in brief: as §4
# [18] = system: DU-145; experiment: Growth inhibition of human DU145 cells at 5 uM after 72 hrs in presence of TRAIL by MTT assay relative to control; format: functional; conditions: DU-145, 72 h, read-out: GI; method in brief: as §1
# [19] = system: DU-145; experiment: Induction of apoptosis in human DU145 cells assessed as cell rounding at 10 uM after 24 hrs in presence of TRAIL by Hoechst 33258 staining-based fluorescence microscopic analysis; format: functional; method in brief: as §4
# [20] = system: MGC-803; experiment: Antiproliferative activity against human MGC803 cells after 72 hrs by MTT assay; format: functional, cell-based; conditions: MGC-803, 72 h; method in brief: as §3
# [21] = system: DU-145; experiment: Antiproliferative activity against human DU145 cells after 72 hrs by MTT assay; format: functional, cell-based; conditions: DU-145, 72 h; method in brief: as §3
# [22] = system: DU-145; experiment: Induction of apoptosis in human DU145 cells assessed as late apoptotic cells at 10 uM after 24 hrs by Annexin V-FITC/propidium iodide staining-based high content screening assay (reference value: 0.2%); format: functional; method in brief: as §2
# [23] = system: DU-145; experiment: Induction of apoptosis in human DU145 cells assessed as early apoptotic cells at 10 uM after 24 hrs in presence of TRAIL by Annexin V-FITC/propidium iodide staining-based high content screening assay (reference value: 0.3%); format: functional; method in brief: as §2
# [24] = system: DU-145; experiment: Induction of apoptosis in human DU145 cells assessed as formation of apoptotic bodies at 10 uM after 24 hrs in presence of TRAIL by Hoechst 33258 staining-based fluorescence microscopic analysis; format: functional, cell-based; method in brief: as §4
# [25] = system: DU-145; experiment: Induction of apoptosis in human DU145 cells assessed as chromatin shrinkage at 5 uM after 24 hrs by Hoechst 33258 staining-based fluorescence microscopic analysis; format: functional, cell-based; method in brief: as §4
# [26] = system: DU-145; experiment: Induction of apoptosis in human DU145 cells assessed as viable cells at 5 uM after 24 hrs by Annexin V-FITC/propidium iodide staining-based high content screening assay (reference value: 97.9%); format: functional; conditions: DU-145, 24 h, read-out: Activity; method in brief: as §2
# [27] = system: DU-145; experiment: Growth inhibition of human DU145 cells at 2.5 uM after 72 hrs in presence of TRAIL by MTT assay relative to control; format: functional; conditions: DU-145, 72 h, read-out: GI; method in brief: as §1
# [28] = system: DU-145; experiment: Induction of apoptosis in human DU145 cells assessed as chromatin shrinkage at 5 uM after 24 hrs in presence of TRAIL by Hoechst 33258 staining-based fluorescence microscopic analysis; format: functional, cell-based; method in brief: as §4
# [29] = system: DU-145; experiment: Induction of apoptosis in human DU145 cells assessed as viable cells at 5 uM after 24 hrs in presence of TRAIL by Annexin V-FITC/propidium iodide staining-based high content screening assay (reference value: 97.9%); format: functional; conditions: DU-145, 24 h, read-out: Activity; method in brief: as §2
# [30] = system: DU-145; experiment: Growth inhibition of human DU145 cells at 2.5 uM by MTT assay; format: functional, cell-based; conditions: TDE = time-dependent effect; method in brief: as §1
# [31] = system: DU-145; experiment: Induction of apoptosis in human DU145 cells assessed as formation of apoptotic bodies at 5 uM after 24 hrs by Hoechst 33258 staining-based fluorescence microscopic analysis; format: functional, cell-based; method in brief: as §4
# [32] = system: DU-145; experiment: Induction of apoptosis in human DU145 cells assessed as late apoptotic cells at 5 uM after 24 hrs in presence of TRAIL by Annexin V-FITC/propidium iodide staining-based high content screening assay (reference value: 0.2%); format: functional; method in brief: as §2
# [33] = system: DU-145; experiment: Induction of apoptosis in human DU145 cells assessed as necrotic cells at 5 uM after 24 hrs by Annexin V-FITC/propidium iodide staining-based high content screening assay (reference value: 1.6%); format: functional; method in brief: as §2
# [34] = system: DU-145; experiment: Induction of apoptosis in human DU145 cells assessed as cell rounding at 5 uM after 24 hrs in presence of TRAIL by Hoechst 33258 staining-based fluorescence microscopic analysis; format: functional; method in brief: as §4
# [35] = system: DU-145; experiment: Induction of apoptosis in human DU145 cells assessed as early apoptotic cells at 5 uM after 24 hrs by Annexin V-FITC/propidium iodide staining-based high content screening assay (reference value: 0.3%); format: functional; method in brief: as §2
# [36] = system: DU-145; experiment: Induction of apoptosis in human DU145 cells assessed as late apoptotic cells at 5 uM after 24 hrs by Annexin V-FITC/propidium iodide staining-based high content screening assay (reference value: 0.2%); format: functional; method in brief: as §2
# [37] = system: DU-145; experiment: Induction of apoptosis in human DU145 cells assessed as formation of apoptotic bodies at 5 uM after 24 hrs in presence of TRAIL by Hoechst 33258 staining-based fluorescence microscopic analysis; format: functional, cell-based; method in brief: as §4
# [38] = system: DU-145; experiment: Growth inhibition of human DU145 cells at 2.5 uM after 24 to 48 hrs by MTT assay; format: functional, cell-based; method in brief: as §1
# [39] = system: DU-145; experiment: Induction of apoptosis in human DU145 cells assessed as increase in caspase-3/7 activity at 2.5 to 10 uM after 24 hrs by Caspase-Glo 3/7 assay; format: functional, cell-based; method in brief: as §5
# [40] = system: DU-145; experiment: Induction of apoptosis in human DU145 cells assessed as increase in caspase-3/7 activity at 5 uM after 24 hrs in presence of TRAIL by Caspase-Glo 3/7 assay relative to control; format: functional; method in brief: as §5
# [41] = system: DU-145; experiment: Induction of apoptosis in human DU145 cells assessed as cell rounding at 5 uM after 24 hrs by Hoechst 33258 staining-based fluorescence microscopic analysis; format: functional; method in brief: as §4
# [42] = system: DU-145; experiment: Induction of apoptosis in human DU145 cells assessed as early apoptotic cells at 5 uM after 24 hrs in presence of TRAIL by Annexin V-FITC/propidium iodide staining-based high content screening assay (reference value: 0.3%); format: functional; method in brief: as §2
# [43] = system: DU-145; experiment: Induction of apoptosis in human DU145 cells assessed as necrotic cells at 5 uM after 24 hrs in presence of TRAIL by Annexin V-FITC/propidium iodide staining-based high content screening assay (reference value: 1.6%); format: functional; method in brief: as §2
compound,measurement,setting,value
CCCCCCCCCC(=O)CC(=O)N[C@H]1CCOC1=O,growth inhibition (GI),[1],Tde
same,Activity,[2],0.5%
same,IC50,[3],26.2 µM
same,Activity,[4],Active
same,Activity,[5],Active
same,viability at 10 µM,[6],77.9%
same,Activity,[7],Active
same,viability at 10 µM,[8],89.2%
same,Activity,[9],9.7%
same,Activity,[10],9.2%
same,Activity,[11],0.2%
same,Activity,[12],Active
same,IC50,[13],22.5 µM
same,Activity,[14],Active
same,fold change (FC),[15],2
same,inhibition,[16],Dose-dependent effect
same,Activity,[17],Active
same,inhibition of growth at 5 µM,[18],20%
same,Activity,[19],Active
same,IC50,[20],29.5 µM
same,IC50,[21],19.3 µM
same,Activity,[22],1.1%
same,Activity,[23],12.2%
same,Activity,[24],Active
O=C(COc1ccc(C(=O)/C=C/c2ccccc2Cl)cc1)N[C@H]1CCOC1=O,Activity,[25],Active
same,IC50,[3],17.4 µM
same,viability at 5 µM,[26],90.1%
same,inhibition of growth at 2.5 µM,[27],50%
same,Activity,[28],Active
same,viability at 5 µM,[29],84.8%
same,growth inhibition (GI),[30],Tde
same,IC50,[13],4.61 µM
same,Activity,[31],Active
same,Activity,[32],1.7%
same,inhibition,[16],Dose-dependent effect
same,Activity,[33],1.7%
same,Activity,[34],Active
same,Activity,[35],6.4%
same,Activity,[36],1.7%
same,Activity,[37],Active
same,Activity,[38],Active
same,Activity,[39],Active
same,IC50,[20],27.1 µM
same,fold change (FC),[40],3
same,IC50,[21],3.24 µM
same,Activity,[41],Active
same,Activity,[42],13.4%
same,Activity,[43],0.1%
